Columns and labels:
[1] = biological target: Casein kinase II (Homo sapiens, UniProt P19784+P67870+P68400); assay: Inhibition of CK2 in human DLD1 HA-myr-AKT1 cells assessed as suppression of AKTser129 phosphorylation after 3 to 24 hrs by Western blot analysis
[2] = Aqueous solubility of the compound in phosphate buffer at pH 7.4 incubated for 24 hrs by LC/MS/MS method; assay type: physicochemical
[3] = Intrinsic clearance in rat hepatocyte assessed per 10^6 cells; assay type: ADME, cell-based; settings: hepatocytes, read-out: CLH
[4] = tested on: Liver microsome; assay: Drug metabolism in rat liver microsomes in presence of ABT; assay type: ADME
Procedure, shortened: (§1)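 Metabolite formation studied in rat and human liver microsome incubations with ABT present, to probe oxidative clearance.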

[5] = Intrinsic clearance in human liver microsomes; assay type: ADME; settings: read-out: CLH
[6] = tested on: Rattus norvegicus; assay: AUC in rat at 10 mg/kg, po; assay type: ADME, organism-based; settings: in vivo
[7] = Inhibition of CK2 in mouse L-Wnt3a cells assessed as suppression of Wnt3a-mediated L S/L Super TOPFlash reporter gene transcription after 24 hrs; settings: L Wnt-3A
[8] = Antiproliferative activity against human DLD1 cells after 72 hrs by alamar blue assay; assay type: functional; settings: DLD-1, 72 h
[9] = biological target: T1, Casein kinase II subunit alpha (Homo sapiens, UniProt P68400); assay: Inhibition of full length N-terminal 6xHis-tagged recombinant human CK2alpha expressed in fall armyworm Sf21 cells using BODIPY-FL-RRRDDDSDDD-CONH2 as substrate after 90 mins by mobility shift assay
T1 sequence (P68400 whole entry): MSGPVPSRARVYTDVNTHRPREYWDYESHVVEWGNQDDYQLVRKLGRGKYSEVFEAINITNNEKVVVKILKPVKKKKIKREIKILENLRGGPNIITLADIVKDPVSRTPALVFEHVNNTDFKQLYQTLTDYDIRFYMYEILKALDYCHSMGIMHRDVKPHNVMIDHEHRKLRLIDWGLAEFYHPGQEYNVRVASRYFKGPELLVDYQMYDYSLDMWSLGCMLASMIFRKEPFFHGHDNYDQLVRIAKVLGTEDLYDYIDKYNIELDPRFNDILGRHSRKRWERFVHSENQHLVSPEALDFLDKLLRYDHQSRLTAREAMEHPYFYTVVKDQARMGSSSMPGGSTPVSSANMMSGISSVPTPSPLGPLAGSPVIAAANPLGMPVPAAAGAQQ

[10] = tested on: Hepatocyte; assay: Drug metabolism in rat hepatocytes assessed as oxidative demethylated metabolite formation; assay type: ADME, cell-based
[11] = Antiproliferative activity against human […] cells after 72 hrs by alamar blue assay; assay type: functional; settings: HCT-116, 72 h
[12] = biological target: Voltage-gated inwardly rectifying potassium channel KCNH2 (Homo sapiens, UniProt Q12809); assay: Inhibition of human ERG expressed in CHO cells by patch clamp assay; assay type: cell-based
Voltage-gated inwardly rectifying potassium channel KCNH2, sequence (Q12809 whole entry, the tested form may be a part): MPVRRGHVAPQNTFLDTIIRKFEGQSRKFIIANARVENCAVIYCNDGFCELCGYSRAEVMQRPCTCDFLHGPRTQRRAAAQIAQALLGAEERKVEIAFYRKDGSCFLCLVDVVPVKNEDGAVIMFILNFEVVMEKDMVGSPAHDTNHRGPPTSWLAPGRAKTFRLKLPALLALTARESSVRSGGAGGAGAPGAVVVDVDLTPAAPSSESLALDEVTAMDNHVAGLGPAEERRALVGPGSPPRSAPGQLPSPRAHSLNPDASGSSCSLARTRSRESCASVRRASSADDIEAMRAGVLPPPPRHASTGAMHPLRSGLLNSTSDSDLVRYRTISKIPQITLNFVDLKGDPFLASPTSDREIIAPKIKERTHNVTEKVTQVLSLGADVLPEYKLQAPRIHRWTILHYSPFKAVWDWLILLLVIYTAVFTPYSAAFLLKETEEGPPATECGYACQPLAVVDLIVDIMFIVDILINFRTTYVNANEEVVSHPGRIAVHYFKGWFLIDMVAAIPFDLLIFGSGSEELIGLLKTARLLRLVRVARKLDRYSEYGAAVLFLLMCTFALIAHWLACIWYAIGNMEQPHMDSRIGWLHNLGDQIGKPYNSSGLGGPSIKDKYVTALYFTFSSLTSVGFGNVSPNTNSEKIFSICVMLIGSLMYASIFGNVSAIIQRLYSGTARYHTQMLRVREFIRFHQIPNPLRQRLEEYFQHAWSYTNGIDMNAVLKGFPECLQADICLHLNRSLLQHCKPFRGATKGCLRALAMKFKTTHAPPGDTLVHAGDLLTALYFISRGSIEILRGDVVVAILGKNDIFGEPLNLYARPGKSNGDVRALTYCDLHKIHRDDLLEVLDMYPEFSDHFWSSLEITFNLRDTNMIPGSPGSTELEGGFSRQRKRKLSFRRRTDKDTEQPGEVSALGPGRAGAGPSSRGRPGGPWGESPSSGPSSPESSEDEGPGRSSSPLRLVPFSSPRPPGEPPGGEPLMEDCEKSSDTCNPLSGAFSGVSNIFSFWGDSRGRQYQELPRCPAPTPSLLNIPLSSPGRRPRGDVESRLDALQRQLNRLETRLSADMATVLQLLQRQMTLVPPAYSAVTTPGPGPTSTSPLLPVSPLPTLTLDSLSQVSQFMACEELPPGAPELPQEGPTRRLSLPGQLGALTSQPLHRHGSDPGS

[13] = biological target: T1, Casein kinase II subunit alpha; assay: Binding affinity to His-tagged recombinant human CK2alpha (6 to 335 residues) after 50 to 116.7 mins by surface plasmon resonance assay
[14] = tested on: Liver microsome; assay: Drug metabolism in human liver microsomes in presence of ABT; assay type: ADME; procedure, shortened: as §1
[15] = Fraction unbound in human plasma at 10 uM by equilibrium dialysis method; assay type: ADME, cell-free
[16] = Antiproliferative activity against human SW620 cells after 72 hrs by alamar blue assay; assay type: functional; settings: SW-620, 72 h

Casein kinase II, sequence (P67870 whole entry): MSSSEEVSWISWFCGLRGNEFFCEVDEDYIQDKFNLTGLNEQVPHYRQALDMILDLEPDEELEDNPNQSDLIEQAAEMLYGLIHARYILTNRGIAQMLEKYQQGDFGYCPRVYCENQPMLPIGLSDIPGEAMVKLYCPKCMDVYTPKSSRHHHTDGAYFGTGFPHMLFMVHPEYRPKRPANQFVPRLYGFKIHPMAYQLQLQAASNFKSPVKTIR
Casein kinase II, sequence (P68400 whole entry): as the sequence (P68400 whole entry) above
Casein kinase II, sequence (P19784 whole entry): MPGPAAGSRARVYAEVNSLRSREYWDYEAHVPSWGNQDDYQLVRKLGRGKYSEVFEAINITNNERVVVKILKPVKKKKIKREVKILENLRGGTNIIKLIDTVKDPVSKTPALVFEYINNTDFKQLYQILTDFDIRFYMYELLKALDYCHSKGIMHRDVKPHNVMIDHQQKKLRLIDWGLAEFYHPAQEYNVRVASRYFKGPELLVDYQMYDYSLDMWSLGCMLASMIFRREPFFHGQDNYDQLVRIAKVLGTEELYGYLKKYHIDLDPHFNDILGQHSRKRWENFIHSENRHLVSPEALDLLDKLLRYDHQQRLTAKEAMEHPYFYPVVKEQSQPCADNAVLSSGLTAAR

IC50 [1]: 1 nM
solubility at 24 h [2]: > 1000 µM
hepatocyte CLint [3]: 32 µL/min/1e6 cells
Drug metabolism [4]: metabolite_notdetected
microsomal CLint [5]: 9 µL/min/mg
AUC [6]: 0.36 µM·h
IC50 [7]: 75 nM
IC50 [9]: < 3 nM
Drug metabolism [10]: metabolite_detected
Kd [13]: 0.0482 nM
Drug metabolism [14]: metabolite_notdetected
fraction unbound at 10 µM [15]: 0.26
SMILES: CC(=O)Nc1cc(Nc2cc(NC3CC3)n3ncc(C#N)c3n2)ccc1N(C)CCN(C)C
GI50 [8]: 80 nM
GI50 [11]: 30 nM
IC50 [12]: 4 µM
GI50 [16]: 30 nM

From ChEMBL document CHEMBL3808365, “Potent and Selective CK2 Kinase Inhibitors with Effects on Wnt Pathway Signaling in Vivo” (ACS Med Chem Lett, 2016)
